Our source for the inhibition values is ChEMBL document CHEMBL2417552, “Screen of pseudopeptidic inhibitors of human sirtuins 1-3: two lead compounds with antiproliferative effects in cancer cells” (J Med Chem, 2013).

The target in assay [1] is T1, NAD-dependent protein deacetylase sirtuin-2 (Homo sapiens) (UniProt Q8IXJ6).
T1 sequence (whole entry): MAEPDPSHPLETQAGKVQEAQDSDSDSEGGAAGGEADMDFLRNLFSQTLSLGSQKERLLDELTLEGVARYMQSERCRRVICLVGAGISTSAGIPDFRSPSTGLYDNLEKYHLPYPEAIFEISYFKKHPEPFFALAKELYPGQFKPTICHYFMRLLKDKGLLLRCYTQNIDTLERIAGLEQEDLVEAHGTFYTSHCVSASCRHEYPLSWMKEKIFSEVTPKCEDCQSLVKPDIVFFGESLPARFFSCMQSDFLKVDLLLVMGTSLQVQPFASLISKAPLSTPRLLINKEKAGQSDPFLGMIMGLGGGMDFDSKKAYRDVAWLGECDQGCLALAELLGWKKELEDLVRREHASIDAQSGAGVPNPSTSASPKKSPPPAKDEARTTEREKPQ
Description: Inhibition of human recombinant GST-tagged SIRT2 using KI179 as substrate at 50 uM preincubated for 5 mins followed by enzyme addition measured after 1 hr by fluorescence assay relative to control. A digest of the protocol: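 Recombinant GST-SIRT2, Fluor de Lys assay in SIRT assay buffer. Acetylated peptide KI179 at 0.7 Km (Km 198 µM) and NAD+ at 0.9 Km (reported Km 547 µM). Buffer, substrate, NAD+ and compound in DMSO preincubated 5 min at room temperature. Enzyme added to start; 1 h at 37 °C. Developer with 2 mM nicotinamide added; 45 min at 37 °C; fluorescence read. Mean ± SD, ≥3 experiments.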

Assay [2] has as its target T2, NAD-dependent protein deacetylase sirtuin-3, mitochondrial (Homo sapiens) (UniProt Q9NTG7).
T2 sequence (whole entry): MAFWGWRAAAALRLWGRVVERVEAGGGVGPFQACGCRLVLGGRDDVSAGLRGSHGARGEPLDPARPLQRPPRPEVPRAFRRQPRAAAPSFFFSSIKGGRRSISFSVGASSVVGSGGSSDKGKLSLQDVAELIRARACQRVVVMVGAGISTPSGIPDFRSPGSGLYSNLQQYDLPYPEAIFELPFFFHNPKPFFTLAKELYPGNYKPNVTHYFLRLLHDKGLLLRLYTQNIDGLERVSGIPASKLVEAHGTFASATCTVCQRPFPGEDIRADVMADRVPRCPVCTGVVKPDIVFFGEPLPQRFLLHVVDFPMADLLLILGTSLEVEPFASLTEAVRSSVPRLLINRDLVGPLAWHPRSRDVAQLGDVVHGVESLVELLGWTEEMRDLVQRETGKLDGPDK
The settings on record: at 50 µM.

The target in assay [3] is T3, NAD-dependent protein deacetylase sirtuin-1 (Homo sapiens) (UniProt Q96EB6).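 Note: recombinant GST-tagged human SIRT1 enzyme assay with KI177 substrate, fluorescence read 1 h after enzyme addition, inhibition expressed relative to control.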
T3 sequence (whole entry): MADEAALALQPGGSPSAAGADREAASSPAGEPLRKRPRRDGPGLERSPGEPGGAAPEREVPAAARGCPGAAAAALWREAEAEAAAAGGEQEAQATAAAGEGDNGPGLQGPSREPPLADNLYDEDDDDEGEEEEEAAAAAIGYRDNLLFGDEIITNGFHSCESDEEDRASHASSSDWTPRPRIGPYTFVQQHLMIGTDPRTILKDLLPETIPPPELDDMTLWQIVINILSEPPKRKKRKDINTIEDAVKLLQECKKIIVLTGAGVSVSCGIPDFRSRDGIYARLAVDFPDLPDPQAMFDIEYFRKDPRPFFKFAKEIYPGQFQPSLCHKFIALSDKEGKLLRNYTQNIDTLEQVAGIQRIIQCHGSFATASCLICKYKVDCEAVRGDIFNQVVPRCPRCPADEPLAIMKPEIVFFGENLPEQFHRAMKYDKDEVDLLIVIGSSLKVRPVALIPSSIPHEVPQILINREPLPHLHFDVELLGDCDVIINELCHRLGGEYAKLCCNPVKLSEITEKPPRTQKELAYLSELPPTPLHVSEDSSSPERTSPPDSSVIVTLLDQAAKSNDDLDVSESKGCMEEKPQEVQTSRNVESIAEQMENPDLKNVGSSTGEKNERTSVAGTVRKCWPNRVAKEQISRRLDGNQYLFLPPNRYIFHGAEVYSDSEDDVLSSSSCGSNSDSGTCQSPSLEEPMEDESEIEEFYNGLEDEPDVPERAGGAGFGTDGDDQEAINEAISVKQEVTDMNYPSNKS
The settings on record: at 50 µM.

On to `CC(=S)NCCCC[C@H](NC(=O)OCc1ccccc1)C(=O)NCC(O)c1ccccc1` (some centres not stated), for which the inhibition (commonly the share of the control response that was lost under treatment) in assay [1] was 54%; in assay [2], 45%; in assay [3], 77%.
The corresponding values for `CC(=S)NCCCC[C@H](NC(=O)OC(C)(C)C)C(=O)NCC(=O)c1ccccc1` are 87%, 63% and 91%.
Take `CC(=S)NCCCC[C@H](NC(=O)C[C@@H]1NC(=O)[C@H](Cc2ccccc2)NC1=O)C(=O)NCC(=O)c1ccccc1`: the inhibition turned out to be 73% in assay [1], 61% in assay [2] and 96% in assay [3].
The matching figures for `CC(=S)NCCCC[C@H](NC(=O)OCc1ccccc1)C(=O)N[C@@H](C)C(N)=O`: 86%, 85% and 96%.
Turning to `CC(=S)NCCCC[C@H](NC(=O)CCc1cccnc1)C(=O)Nc1ccccc1`, the inhibition in assay [1] is 39%; in assay [2], 44%; in assay [3] it was 82%.
Take `CC(=S)NCCCC[C@H](NC(=O)OCc1ccccc1)C(=O)NCCc1c[nH]c2ccccc12`: the inhibition in assay [1] was 61%; in assay [2], 46%; in assay [3], 85%.
The matching figures for `CC(=S)NCCCC[C@H](NC(=O)OCc1ccccc1)C(=O)NCCc1ccccc1`: 52%, 41% and 72%.
For the compound `CC(=S)NCCCC[C@H](NC(=O)CCc1cccnc1)C(=O)NCC(=O)c1ccccc1`, the inhibition in assay [1] came out at 58%; in assay [2], 62%; in assay [3], 95%.
With `CC(=S)NCCCC[C@H](NC(=O)CCCCCc1ccccc1)C(=O)NCc1ccccc1`, the results for the inhibition in assay [1], in assay [2] and in assay [3] were 71%, 84% and 100%, respectively.
As for `CC(=S)NCCCC[C@H](NC(=O)[C@@H]1CCCN1C(=O)OC(C)(C)C)C(=O)NCCc1cccnc1`, the inhibition in assay [1] is 49%; in assay [2] it was 68%; in assay [3] it was 66%.
The corresponding values for `CC(=S)NCCCC[C@H](NC(=O)OCc1ccccc1)C(=O)Nc1ccccc1` are 81%, 62% and 83%.
With `CC(=S)NCCCC[C@H](NC(=O)CCCCCCc1ccccc1)C(=O)NCc1ccccc1`, the inhibition turned out to be 74% in assay [1], 87% in assay [2] and 99% in assay [3].
For the compound `CC(=S)NCCCC[C@H](NC(=O)[C@@H]1C[C@@H](O)CN1C(=O)OCc1ccccc1)C(=O)NCc1ccccc1`, the inhibition was 87% in assay [1], 93% in assay [2] and 97% in assay [3].
Regarding `CC(=S)NCCCC[C@H](NC(=O)[C@@H]1CCCN1C(=O)OC(C)(C)C)C(=O)Nc1ccccc1`, the inhibition in assay [1] is 44%; in assay [2] it was 45%; in assay [3], 80%.
On to `CC(=S)NCCCC[C@H](NC(=O)OCc1ccccc1)C(=O)NCC(=O)c1ccccc1`, for which the inhibition was found to be 94% in assay [1], 74% in assay [2] and 97% in assay [3].
In the case of `CC(=S)NCCCC[C@H](NC(=O)CCc1ccccc1F)C(=O)Nc1cccnc1`, the inhibition turned out to be 74% in assay [1], 72% in assay [2] and 94% in assay [3].
As for `CC(=S)NCCCC[C@H](NC(=O)CCc1ccccc1)C(=O)Nc1cccnc1`, the figures for the inhibition in assay [1], in assay [2] and in assay [3] were 21%, 39% and 83%, respectively.
In the case of `CC(=S)NCCCC[C@H](NC(=O)OCc1ccccc1)C(=O)NCCc1c[nH]c2ccc(OCc3ccccc3)cc12`, the values for the inhibition in assay [1], in assay [2] and in assay [3] were 79%, 68% and 87%, respectively.
The matching figures for `CC(=S)NCCCC[C@H](NC(=O)[C@@H]1CCCN1)C(=O)Nc1ccccc1`: 13%, 19% and 86%.
As for `CC(=S)NCCCC[C@H](NC(=O)CCc1ccccc1)C(=O)NCC(=O)c1ccccc1`, the values for the inhibition in assay [1], in assay [2] and in assay [3] were 65%, 68% and 96%, respectively.
The matching figures for `CC(=S)NCCCC[C@H](NC(=O)OCc1ccccc1)C(=O)Nc1cccnc1`: 70%, 59% and 84%.
For the compound `CC(=S)NCCCC[C@H](NC(=O)[C@@H]1CCCN1C(=O)OC(C)(C)C)C(=O)NCC(=O)c1ccccc1`, the inhibition stood at 95% in assay [1], 76% in assay [2] and 97% in assay [3].
The corresponding values for `CC(=S)NCCCC[C@H](NC(=O)OC(C)(C)C)C(=O)NCCc1cccnc1` are 28%, 24% and 41%.
The matching figures for `CC(=S)NCCCC[C@H](NC(=O)CCCc1ccccc1)C(=O)NCC(=O)c1ccccc1`: 76%, 72% and 98%.
In the case of `CC(=S)NCCCC[C@H](NC(=O)OCc1ccccc1)C(=O)NCc1ccccc1`, the inhibition was determined as 67% in assay [1], 71% in assay [2] and 91% in assay [3].
Turning to `CC(=S)NCCCC[C@H](NC(=O)CN(C)C)C(=O)Nc1ccccc1`, the figures for the inhibition in assay [1], in assay [2] and in assay [3] were 18%, 16% and 62%, respectively.
For `CC(=S)NCCCC[C@H](NC(=O)CCCCCc1ccccc1)C(=O)NCC(=O)c1ccccc1`, the inhibition in assay [1] was 83%; in assay [2], 82%; in assay [3], 98%.
For `CC(=S)NCCCC[C@H](NC(=O)OCc1ccccc1)C(=O)NCC(N)=O`, the inhibition was found to be 72% in assay [1], 77% in assay [2] and 91% in assay [3].
With `CC(=S)NCCCC[C@H](NC(=O)[C@@H]1C[C@@H](O)CN1C(=O)OCc1ccccc1)C(=O)Nc1ccccc1`, the inhibition in assay [1] was 54%; in assay [2] it was 69%; in assay [3], 90%.
